From ChEMBL document CHEMBL4431328, “Development of a Single-Chain Peptide Agonist of the Relaxin-3 Receptor Using Hydrocarbon Stapling” (J Med Chem, 2016)
Active and inactive are the calls of the source. The rule behind the calls is not given here. Where a SMILES comes first, the peptide text is derived from it. Bridges are numbered along the chain shown (N, C = ends). [ ]: non-standard residue; d: D form. S5 = C=CCCC[C@](C)(N)C(=O)O; hCys = N[C@@H](CCS)C(=O)O

Columns and labels:
[1] = molecular target: T1, Relaxin receptor 1 (Homo sapiens) (UniProt Q9HBX9); experiment: Agonist activity at RXFP1 receptor (unknown origin) expressed in HEK-293T cells cotransfected with beta-galactosidase assessed as cAMP activation at 10 uM by beta-galactosidase reporter gene assay; assay type: functional, cell-based
T1 sequence (whole entry): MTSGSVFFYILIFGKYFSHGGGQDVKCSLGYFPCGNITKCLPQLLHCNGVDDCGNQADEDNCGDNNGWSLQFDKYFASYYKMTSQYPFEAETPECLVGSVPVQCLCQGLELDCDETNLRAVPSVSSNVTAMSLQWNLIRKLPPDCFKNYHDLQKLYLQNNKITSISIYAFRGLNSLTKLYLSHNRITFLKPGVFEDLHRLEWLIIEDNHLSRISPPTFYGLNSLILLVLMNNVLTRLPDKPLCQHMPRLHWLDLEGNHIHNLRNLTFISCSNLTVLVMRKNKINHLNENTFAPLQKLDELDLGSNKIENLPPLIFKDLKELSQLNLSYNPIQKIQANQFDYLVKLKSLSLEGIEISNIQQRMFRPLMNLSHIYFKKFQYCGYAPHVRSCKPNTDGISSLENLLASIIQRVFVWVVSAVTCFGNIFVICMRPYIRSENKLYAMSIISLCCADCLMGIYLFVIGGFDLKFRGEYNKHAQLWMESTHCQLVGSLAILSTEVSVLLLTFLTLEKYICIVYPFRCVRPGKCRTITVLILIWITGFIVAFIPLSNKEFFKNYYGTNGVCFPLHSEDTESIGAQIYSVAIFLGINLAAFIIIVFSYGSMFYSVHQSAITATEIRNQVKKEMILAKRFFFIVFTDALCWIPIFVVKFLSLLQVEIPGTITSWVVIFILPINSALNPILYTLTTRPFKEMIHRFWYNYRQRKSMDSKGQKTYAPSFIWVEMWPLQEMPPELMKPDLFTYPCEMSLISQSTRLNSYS
Summary of the method: (§1)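 Tested for RXFP1 activation at concentrations up to 10 µM, alongside the […] as a reference.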

Relaxin-3 receptor 2 [2] = molecular target: T2, Relaxin-3 receptor 2 (Homo sapiens, UniProt Q8TDU9); experiment: Displacement of Eu-INSL5 from human RXFP4 receptor expressed in CHOK1 cells by time-resolved fluorescent whole cell binding assay; assay type: cell-based
T2 sequence (Q8TDU9 whole entry): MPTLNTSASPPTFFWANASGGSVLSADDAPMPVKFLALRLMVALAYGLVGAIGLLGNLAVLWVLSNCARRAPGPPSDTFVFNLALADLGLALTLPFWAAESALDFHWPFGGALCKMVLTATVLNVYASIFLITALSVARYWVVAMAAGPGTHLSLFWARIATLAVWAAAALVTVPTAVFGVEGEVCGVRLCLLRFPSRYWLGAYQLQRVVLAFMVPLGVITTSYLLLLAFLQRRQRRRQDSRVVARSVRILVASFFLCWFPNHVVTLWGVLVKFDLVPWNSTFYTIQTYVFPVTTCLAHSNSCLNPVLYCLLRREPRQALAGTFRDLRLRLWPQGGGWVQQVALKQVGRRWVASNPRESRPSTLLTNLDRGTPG

Relaxin-3 receptor 1 [3] = molecular target: T3, Relaxin-3 receptor 1 (Homo sapiens, UniProt Q9NSD7); experiment: Agonist activity at human RXFP3 receptor expressed in CHOK1 cells cotransfected with beta-galactosidase assessed as inhibition of forskolin-stimulated cAMP by beta-galactosidase reporter gene assay; assay type: functional, cell-based
T3 sequence (Q9NSD7 whole entry): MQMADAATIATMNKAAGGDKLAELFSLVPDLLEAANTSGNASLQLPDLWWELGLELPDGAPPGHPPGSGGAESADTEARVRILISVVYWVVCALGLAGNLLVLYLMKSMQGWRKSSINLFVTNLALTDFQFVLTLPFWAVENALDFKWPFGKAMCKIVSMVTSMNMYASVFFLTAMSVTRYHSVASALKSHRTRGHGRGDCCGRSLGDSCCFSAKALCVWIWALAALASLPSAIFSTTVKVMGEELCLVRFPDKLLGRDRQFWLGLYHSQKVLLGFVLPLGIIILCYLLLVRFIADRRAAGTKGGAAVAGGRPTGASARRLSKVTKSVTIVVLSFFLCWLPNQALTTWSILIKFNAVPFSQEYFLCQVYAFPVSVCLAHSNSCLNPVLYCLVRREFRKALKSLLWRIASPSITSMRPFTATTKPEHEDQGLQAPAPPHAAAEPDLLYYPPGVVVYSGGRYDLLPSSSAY

Relaxin-3 receptor 1 [4] = molecular target: T3, Relaxin-3 receptor 1; experiment: Displacement of Eu-H3/15 from human RXFP3 receptor expressed in CHOK1 cells by time-resolved fluorescent whole cell binding assay; assay type: cell-based
Relaxin-3 receptor 2 [5] = molecular target: T2, Relaxin-3 receptor 2; experiment: Agonist activity at human RXFP4 receptor expressed in CHOK1 cells cotransfected with beta-galactosidase assessed as inhibition of forskolin-stimulated cAMP by beta-galactosidase reporter gene assay; assay type: functional, cell-based
[6] = molecular target: T1, Relaxin receptor 1 (Homo sapiens); experiment: (§2) Agonist activity at RXFP1 receptor (unknown origin) expressed in HEK-293T cells cotransfected with beta-galactosidase assessed as cAMP activation by beta-galactosidase reporter gene assay; assay type: functional, cell-based; summary of the method: as §1
Relaxin receptor 1 = molecular target: T4, Relaxin receptor 1 (Homo sapiens, UniProt Q9HBX9); experiment: as §2; assay type: functional, cell-based; summary of the method: as §1
T4 sequence (Q9HBX9 whole entry): T1 sequence (whole entry)

Row | SMILES | Activity [1] | Ki (Relaxin-3 receptor 2 [2]) | EC50 (Relaxin-3 receptor 1 [3]) | Ki (Relaxin-3 receptor 1 [4]) | EC50 (Relaxin-3 receptor 2 [5]) | pEC50 [6] | pKi (Relaxin-3 receptor 2 [2]) | EC50 (Relaxin receptor 1)
1 | CC[C@H](C)[C@@H]1NC(=O)[C@H](Cc2ccccc2)NC(=O)[C@@H](NC(=O)[C@H](CCCNC(=N)N)NC(=O)CNC(=O)[C@H](CO)NC(C)=O)CCSSCC[C@@H](C(=O)N[C@H](C(=O)N[C@H](C(=O)N[C@@H](Cc2ccccc2)C(=O)N[C@H](C(=O)N[C@@H](CO)C(=O)NCC(=O)NCC(=O)N[C@@H](CO)C(=O)N[C@@H](CCCNC(=N)N)C(=O)N[C@@H](Cc2c[nH]c3ccccc23)C(=O)O)[C@@H](C)O)[C@@H](C)CC)C(C)C)NC(=O)[C@H](CCCNC(=N)N)NC1=O (Ac-SGR[hCys]FIR[hCys]VIFTSGGSRW-OH; disulfide 4-8) | inactive | > 10000 nM | > 10000 nM | 2510 nM | 3720 nM |  |  | 
2 | CC[C@H](C)[C@@H]1NC(=O)[C@H](Cc2ccccc2)NC(=O)[C@@](C)(NC(=O)[C@H](CCCNC(=N)N)NC(=O)CNC(=O)[C@H](CO)NC(=O)[C@H](CC(C)C)NC(=O)[C@H](CCCNC(=N)N)NC(=O)[C@@H](NC(=O)CN)C(C)C)CCC/C=C/CCC[C@@](C)(C(=O)N[C@H](C(=O)N[C@H](C(=O)N[C@@H](Cc2ccccc2)C(=O)N[C@H](C(=O)N[C@@H](CO)C(=O)NCC(=O)NCC(=O)N[C@@H](CO)C(=O)N[C@@H](CCCNC(=N)N)C(=O)N[C@@H](Cc2c[nH]c3ccccc23)C(=O)O)[C@@H](C)O)[C@@H](C)CC)C(C)C)NC(=O)[C@H](CCCNC(=N)N)NC1=O (H-GVRLSGR[S5]FIR[S5]VIFTSGGSRW-OH; staple (E) 8-12) | inactive | 275 nM | 4.47 nM | 93.3 nM | 316 nM | inactive |  | 
3 | CC[C@H](C)[C@@H]1NC(=O)[C@H](Cc2ccccc2)NC(=O)[C@@](C)(NC(=O)[C@H](CCCNC(=N)N)NC(=O)CNC(=O)[C@H](CO)NC(=O)[C@H](CC(C)C)NC(=O)[C@@H](N)CCCNC(=N)N)CCC/C=C/CCC[C@@](C)(C(=O)N[C@H](C(=O)N[C@H](C(=O)N[C@@H](Cc2ccccc2)C(=O)N[C@H](C(=O)N[C@@H](CO)C(=O)NCC(=O)NCC(=O)N[C@@H](CO)C(=O)N[C@@H](CCCNC(=N)N)C(=O)N[C@@H](Cc2c[nH]c3ccccc23)C(=O)O)[C@@H](C)O)[C@@H](C)CC)C(C)C)NC(=O)[C@H](CCCNC(=N)N)NC1=O (H-RLSGR[S5]FIR[S5]VIFTSGGSRW-OH; staple (E) 6-10) | inactive |  | 3.55 nM |  | 123 nM | inactive |  | 
4 | CC[C@H](C)[C@@H]1NC(=O)[C@H](Cc2ccccc2)NC(=O)[C@@](C)(NC(=O)[C@H](CCCNC(=N)N)NC(=O)CNC(=O)[C@@H](N)CO)CCC/C=C/CCC[C@@](C)(C(=O)N[C@H](C(=O)N[C@H](C(=O)N[C@@H](Cc2ccccc2)C(=O)N[C@H](C(=O)N[C@@H](CO)C(=O)NCC(=O)NCC(=O)N[C@@H](CO)C(=O)N[C@@H](CCCNC(=N)N)C(=O)N[C@@H](Cc2c[nH]c3ccccc23)C(=O)O)[C@@H](C)O)[C@@H](C)CC)C(C)C)NC(=O)[C@H](CCCNC(=N)N)NC1=O (H-SGR[S5]FIR[S5]VIFTSGGSRW-OH; staple (E) 4-8) | inactive | 407 nM | 4.47 nM | 151 nM | 191 nM | inactive |  | 
5 | CC[C@H](C)[C@H](NC(=O)[C@H](Cc1ccccc1)NC(=O)[C@H](CCC(=O)O)NC(=O)[C@H](CCCNC(=N)N)NC(=O)CNC(=O)[C@H](CO)NC(=O)[C@H](CC(C)C)NC(=O)[C@H](CCCNC(=N)N)NC(C)=O)C(=O)N[C@@H](CCCNC(=N)N)C(=O)N[C@@]1(C)CCC/C=C\CCC[C@@](C)(C(=O)N[C@@H](CO)C(=O)NCC(=O)NCC(=O)N[C@@H](CO)C(=O)N[C@@H](CCCNC(=N)N)C(=O)N[C@@H](Cc2c[nH]c3ccccc23)C(=O)O)NC(=O)[C@H](Cc2ccccc2)NC(=O)[C@H]([C@@H](C)CC)NC(=O)[C@H](C(C)C)NC1=O (Ac-RLSGREFIR[S5]VIF[S5]SGGSRW-OH; staple (Z) 10-14) | inactive |  | > 10000 nM | 603 nM | > 10000 nM | inactive | inactive | 
6 | CC[C@H](C)[C@@H]1NC(=O)[C@H](Cc2ccccc2)NC(=O)[C@@](C)(NC(=O)[C@H](CCCNC(=N)N)NC(=O)CNC(=O)[C@H](CO)NC(=O)[C@H](CC(C)C)NC(=O)[C@H](CCCNC(=N)N)NC(=O)[C@@H](NC(=O)CNC(C)=O)C(C)C)CCC/C=C/CCC[C@@](C)(C(=O)N[C@H](C(=O)N[C@H](C(=O)N[C@@H](Cc2ccccc2)C(=O)N[C@H](C(=O)N[C@@H](CO)C(=O)NCC(=O)NCC(=O)N[C@@H](CO)C(=O)N[C@@H](CCCNC(=N)N)C(=O)N[C@@H](Cc2c[nH]c3ccccc23)C(=O)O)[C@@H](C)O)[C@@H](C)CC)C(C)C)NC(=O)[C@H](CCCNC(=N)N)NC1=O (Ac-GVRLSGR[S5]FIR[S5]VIFTSGGSRW-OH; staple (E) 8-12) | inactive |  | 11.7 nM | 229 nM |  |  |  | 
7 | CC[C@H](C)[C@H](NC(=O)[C@H](C)NC(=O)[C@@H](NC(=O)[C@H](CCC(N)=O)NC(=O)[C@H](C)NC(=O)[C@H](CCCNC(=N)N)NC(=O)[C@@H](NC(=O)[C@H](CC(C)C)NC(=O)[C@H](CCC(=O)O)NC(=O)[C@H](CCCNC(=N)N)NC(=O)CNC(=O)[C@H](CS)NC(=O)[C@H](CC(C)C)NC(=O)[C@H](CCCCN)NC(=O)[C@@H](NC(=O)[C@@H](NC(=O)[C@H](CCC(=O)O)NC(=O)[C@H](CCC(=O)O)NC(=O)[C@H](CCSC)NC(=O)[C@H](Cc1c[nH]c2ccccc12)NC(=O)[C@H](CO)NC(=O)[C@@H](N)CC(=O)O)C(C)C)[C@@H](C)CC)C(C)C)[C@@H](C)CC)C(=O)N[C@@H](CS)C(=O)NCC(=O)N[C@@H](CCSC)C(=O)N[C@@H](CO)C(=O)N[C@H](C(=O)N[C@@H](Cc1c[nH]c2ccccc12)C(=O)N[C@@H](CO)C(=O)O)[C@@H](C)O | inactive |  |  |  |  |  |  | > 10000 nM
8 | CC[C@H](C)[C@@H]1NC(=O)[C@H](Cc2ccccc2)NC(=O)[C@@H](NC(=O)[C@H](CCCNC(=N)N)NC(=O)CNC(=O)[C@H](CO)NC(C)=O)CCC(=O)NCCCC[C@@H](C(=O)N[C@H](C(=O)N[C@H](C(=O)N[C@@H](Cc2ccccc2)C(=O)N[C@H](C(=O)N[C@@H](CO)C(=O)NCC(=O)NCC(=O)N[C@@H](CO)C(=O)N[C@@H](CCCNC(=N)N)C(=O)N[C@@H](Cc2c[nH]c3ccccc23)C(=O)O)[C@@H](C)O)[C@@H](C)CC)C(C)C)NC(=O)[C@H](CCCNC(=N)N)NC1=O (Ac-SGREFIRKVIFTSGGSRW-OH; lactam 4-8) | inactive | > 10000 nM | > 1000 nM |  | 537 nM |  |  | 
9 | CC[C@H](C)[C@H](NC(=O)[C@H](Cc1ccccc1)NC(=O)[C@H](CCC(=O)O)NC(=O)[C@H](CCCNC(=N)N)NC(=O)CNC(=O)[C@H](CO)NC(=O)[C@H](CC(C)C)NC(=O)[C@@H](N)CCCNC(=N)N)C(=O)N[C@@H](CCCNC(=N)N)C(=O)N[C@@]1(C)CCC/C=C\CCC[C@@](C)(C(=O)N[C@@H](CO)C(=O)NCC(=O)NCC(=O)N[C@@H](CO)C(=O)N[C@@H](CCCNC(=N)N)C(=O)N[C@@H](Cc2c[nH]c3ccccc23)C(=O)O)NC(=O)[C@H](Cc2ccccc2)NC(=O)[C@H]([C@@H](C)CC)NC(=O)[C@H](C(C)C)NC1=O (H-RLSGREFIR[S5]VIF[S5]SGGSRW-OH; staple (Z) 10-14) | inactive | > 10000 nM | > 10000 nM | 575 nM | 2750 nM | inactive |  | 
